Assay results: ChEMBL document CHEMBL1949646, “Design, synthesis, in vitro antimicrobial and anticancer activity of novel methylenebis-isoxazolo[4,5-b]azepines derivatives” (Eur J Med Chem, 2012)
Values after ≈ are worked out from the molar mass of the structure shown.

What was measured:
Lactococcus lactis = test: Antibacterial activity against Streptococcus lactis after 24 to 28 hrs by agar diffusion method; type: functional
HEK293 = test: Cytotoxicity against human HEK293 cells after 48 hrs by MTT assay; type: cell-based; details: HEK293, 48 h
Method in brief: (§1)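 Cells kept in a humidified 5% CO2 incubator. Compounds diluted in culture medium and added to wells alongside a vehicle control. After MTT, supernatant removed, formazan dissolved in DMSO, and absorbance read at 540 nm. Percentage growth inhibition calculated. At least three independent assays.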

MCF7 = test: Cytotoxicity against human estrogen receptor-positive MCF7 cells after 48 hrs by MTT assay; type: functional, cell-based; details: MCF7, 48 h; method in brief: as §1
MDA-MB-231 = test: Cytotoxicity against human estrogen receptor-negative MDA-MB-231 cells after 48 hrs by MTT assay; type: functional, cell-based; details: MDA-MB-231, 48 h; method in brief: as §1
Pseudomonas aeruginosa = test: Antibacterial activity against Pseudomonas aeruginosa after 24 to 28 hrs by agar diffusion method; type: functional
Trichoderma viride = test: Antifungal activity against Trichoderma viride after 5 days by agar diffusion method; type: functional; details: 120 h
Bacillus subtilis = test: Antibacterial activity against Bacillus subtilis after 24 to 28 hrs by agar diffusion method; type: functional
Aspergillus flavus = test: Antifungal activity against Aspergillus flavus after 5 days by agar diffusion method; type: functional; details: 120 h
Escherichia coli = test: Antibacterial activity against Escherichia coli after 24 to 28 hrs by agar diffusion method; type: functional

Structure (SMILES) | MIC (Lactococcus lactis) [µg/mL] | MIC (Pseudomonas aeruginosa) [µg/mL] | MIC (Trichoderma viride) [µg/mL] | MIC (Bacillus subtilis) [µg/mL] | MIC (Aspergillus flavus) [µg/mL] | MIC (Escherichia coli) [µg/mL] | IC50 (HEK293) [µM] | IC50 (MCF7) [µM] | IC50 (MDA-MB-231) [µM]
Cc1noc2c1N=C(c1ccc(Br)cc1)CC(c1cc(Cc3ccc(O)c(C4CC(c5ccc(Br)cc5)=Nc5c(C)noc5C4)c3)ccc1O)C2 (stereo not given) | 25 (≈ 31 µM) | 30 (≈ 37.2 µM) | 32 (≈ 39.7 µM) | 30 (≈ 37.2 µM) | 30 (≈ 37.2 µM) | 27 (≈ 33.5 µM) | 54.5 | 34.2 | 51.2
Cc1noc2c1N=C(c1ccc([N+](=O)[O-])cc1)CC(c1cc(Cc3ccc(O)c(C4CC(c5ccc([N+](=O)[O-])cc5)=Nc5c(C)noc5C4)c3)ccc1O)C2 (stereo not given) | 26 (≈ 35.2 µM) | 28 (≈ 37.9 µM) | 30 (≈ 40.6 µM) | 30 (≈ 40.6 µM) | 30 (≈ 40.6 µM) | 28 (≈ 37.9 µM) | 55.6 | 36.3 | 53.4
Cc1noc2c1N=C(c1ccc(Cl)cc1)CC(c1cc(Cc3ccc(O)c(C4CC(c5ccc(Cl)cc5)=Nc5c(C)noc5C4)c3)ccc1O)C2 (stereo not given) | 25 (≈ 34.8 µM) | 30 (≈ 41.8 µM) | 30 (≈ 41.8 µM) | 28 (≈ 39 µM) | 32 (≈ 44.6 µM) | 28 (≈ 39 µM) | 53.3 | 30.4 | 52.5
COc1ccc(C2=Nc3c(C)noc3CC(c3cc(Cc4ccc(O)c(C5CC(c6ccc(OC)cc6)=Nc6c(C)noc6C5)c4)ccc3O)C2)cc1 (stereo not given) | 30 (≈ 42.3 µM) | 32 (≈ 45.1 µM) | 40 (≈ 56.4 µM) | 35 (≈ 49.4 µM) | 35 (≈ 49.4 µM) | 35 (≈ 49.4 µM) | 57.4 | 40.4 | 58.1
CCn1cc(C(=O)O)c(=O)c2ccc(C)nc21 [NALIDIXIC ACID] | 25 (≈ 108 µM) | 30 (≈ 129 µM) | – | 30 (≈ 129 µM) | – | 28 (≈ 121 µM) | – | – | –

More lines, main results first:

MIC (Lactococcus lactis) [µg/mL] | MIC (Pseudomonas aeruginosa) [µg/mL] | MIC (Trichoderma viride) [µg/mL] | MIC (Bacillus subtilis) [µg/mL] | MIC (Aspergillus flavus) [µg/mL] | MIC (Escherichia coli) [µg/mL] | Structure (SMILES) | IC50 (HEK293) [µM] | IC50 (MCF7) [µM] | IC50 (MDA-MB-231) [µM]
40 (≈ 61.7 µM) | 35 (≈ 53.9 µM) | 40 (≈ 61.7 µM) | 35 (≈ 53.9 µM) | 40 (≈ 61.7 µM) | 40 (≈ 61.7 µM) | Cc1noc2c1N=C(c1ccccc1)CC(c1cc(Cc3ccc(O)c(C4CC(c5ccccc5)=Nc5c(C)noc5C4)c3)ccc1O)C2 (stereo not given) | 85.4 | 80.6 | 82.6
32 (≈ 47.3 µM) | 40 (≈ 59.1 µM) | 38 (≈ 56.1 µM) | 35 (≈ 51.7 µM) | 35 (≈ 51.7 µM) | 35 (≈ 51.7 µM) | Cc1ccc(C2=Nc3c(C)noc3CC(c3cc(Cc4ccc(O)c(C5CC(c6ccc(C)cc6)=Nc6c(C)noc6C5)c4)ccc3O)C2)cc1 (stereo not given) | 63.4 | 42.3 | 61.1
35 (≈ 51.4 µM) | 38 (≈ 55.8 µM) | 40 (≈ 58.8 µM) | 38 (≈ 55.8 µM) | 38 (≈ 55.8 µM) | 36 (≈ 52.9 µM) | Cc1noc2c1N=C(c1ccccc1O)CC(c1cc(Cc3ccc(O)c(C4CC(c5ccccc5O)=Nc5c(C)noc5C4)c3)ccc1O)C2 (stereo not given) | 65.5 | 44.3 | 63.4
22 (≈ 35 µM) | 14 (≈ 22.3 µM) | 16 (≈ 25.4 µM) | 20 (≈ 31.8 µM) | 20 (≈ 31.8 µM) | 16 (≈ 25.4 µM) | Cc1noc2c1N=C(c1ccco1)CC(c1cc(Cc3ccc(O)c(C4CC(c5ccco5)=Nc5c(C)noc5C4)c3)ccc1O)C2 (stereo not given) | 30.2 | 12.5 | 10.3
20 (≈ 30.3 µM) | 12 (≈ 18.2 µM) | 14 (≈ 21.2 µM) | 19 (≈ 28.8 µM) | 15 (≈ 22.7 µM) | 14 (≈ 21.2 µM) | Cc1noc2c1N=C(c1cccs1)CC(c1cc(Cc3ccc(O)c(C4CC(c5cccs5)=Nc5c(C)noc5C4)c3)ccc1O)C2 (stereo not given) | 10.3 | 10.2 | 18.2
